PTEN del growth: suppresses growth of cells with PTEN deletion | HCT116 PTEN-null viability, CellTiter-Glo, 60 h; active compounds read low | viability, % at 10 µM | 140,000 compounds, 1.2% hits;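 active = viability at or below a set limit, 4 SD under the median of all tested compounds, cut at about 3.7% in these data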;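 also: PTEN knockout HCT116 line with beta catenin targeted HCT116 as companion control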
Lung fibro prol: blocks proliferation of human lung fibroblasts | viability, % at 10 µM | 85,000 compounds, 1.1% hits | LL 47 human lung fibroblast viability, ATP luminescence; active compounds read low | AID 719;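 active = viability at or below 50% in the single dose screen; inactive = viability above 50%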;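 also: compound exposure lasted 72 h before the ATP readout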
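Material: human lung fibroblast line LL 47, low passage; Evaluation: viability percentage against median untreated-cell control; Buffer or medium: 15% FBS in IMEM; Incubation: 72 h compound exposure at 37 °C after overnight plating; Dosing: 0.1% DMSO in all compound wells; Measured by: CellTiter-Glo luminescence.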
HUVEC inhibit: human endothelial cell proliferation inhibition | viability, % at 10 µM (by protocol) | HUVEC proliferation, CellTiter-Glo luminescence, 72 h; active compounds read low | AID 648 | 86,000 compounds, 1.1% hits;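 active = viability at or below 30%; inactive = viability above 30%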
HCT116 bCat-KO: beta-catenin-lacking colon tumor cell growth suppression; HCT116 beta-catenin knockout viability, CellTiter-Glo, 60 h; active compounds read low; viability, % at 10 µM; 140,000 compounds, 1.5% hits;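 active = viability at or under a set limit, the compound median less 4 SD, cut at about 6% in these data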
H69AR inhibit: blocks growth of human H69AR lung tumor cells. H69AR lung tumor viability, ATP luminescence, 72 h; active compounds read low. viability, % at 10 µM. 85,000 compounds, 6% hits. AID 598;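 active = viability at or below 40%; inactive = viability above 40%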;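 also: multidrug resistant small cell line overexpressing MRP-1 efflux transporter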
Of the large screens only hits and unclear results are named; the others gave an inactive call. The full list was thinned out, with hits kept by preference.

COc1cccc(CN2C(=O)C3(C(C#N)=C(N)OC4=C3C(=O)CCC4)c3ccccc32)c1 (stereo unspecified)	Lung fibro prol 20, HUVEC inhibit 4.0, H69AR inhibit 19
CCOC(=O)c1ccc2ncc(C(=O)OCC)c(NCc3ccco3)c2c1	H69AR inhibit 36
COC(=O)c1sccc1NC(=O)c1ccc2c(c1)OCO2	Lung fibro prol 29, H69AR inhibit 39
COc1ccc(S(=O)(=O)N2CCCN(CC(=O)Nc3ccc(OC)c(Cl)c3)CC2)cc1	H69AR inhibit 2.1
CCOC(=O)Cc1csc(NC(=O)c2ccc(Cl)nc2)n1	H69AR inhibit 29
COc1cc2c3nnc(-c4ccc(F)cc4)c-3cn(Cc3ccccc3)c2cc1OC	PTEN del growth 1.6, Lung fibro prol 2.7, HUVEC inhibit 1.8, HCT116 bCat-KO 1.1, H69AR inhibit 1.5
N#Cc1c(-c2cccc(F)c2)cc(-c2ccccc2)nc1Br	none (no result: Lung fibro prol, HUVEC inhibit, H69AR inhibit)
CN(C)CCCNC(=S)N1CCn2c(nc3ccccc32)C1	none (no result: Lung fibro prol, HUVEC inhibit, H69AR inhibit)
CN(CC(=O)Nc1nc2ccccc2s1)S(=O)(=O)c1ccc(Cl)cc1	H69AR inhibit 36
CCOC(=O)COc1ccccc1/C=N/O	none (no result: Lung fibro prol, HUVEC inhibit, H69AR inhibit)
CCN(Cc1ccccc1)S(=O)(=O)c1ccc(C(=O)Nc2nnc(C3CC3)o2)cc1	H69AR inhibit 32
COc1ccc(N2CCN(CC(O)c3c[nH]c4ccc(OC)cc34)CC2C)cc1 (stereo unspecified)	H69AR inhibit 35
Cc1ccccc1NC(=O)c1ccc(Cl)c(NC(=O)c2ccncc2)c1	none (no result: Lung fibro prol, HUVEC inhibit, H69AR inhibit)
Cn1nc([N+](=O)[O-])nc1Sc1ccc(Cl)cc1	none (no result: Lung fibro prol, HUVEC inhibit, H69AR inhibit)
CCCn1c(=NC(=O)c2ccc3c(c2)OCO3)c(C#N)cc2c(=O)n3cccc(C)c3nc21	H69AR inhibit 38 (no result: PTEN del growth, HCT116 bCat-KO)
OCC[C@@H]1C[C@@H](O)[C@H](O)[C@]2(CCCCO2)O1	none (no result: Lung fibro prol, HUVEC inhibit, H69AR inhibit)
COc1cccc(-c2nc(CS(=O)(=O)CC(=O)Nc3cc(C)ccc3C)c(C)o2)c1	H69AR inhibit 20
O=C1c2ccccc2C2=Nc3ccccc3SC(c3ccc(Cl)cc3)C12 (stereo unspecified)	PTEN del growth 3.3, HCT116 bCat-KO 3.7 (no result: Lung fibro prol, HUVEC inhibit, H69AR inhibit)
N#C/C(=C\c1ccc(-c2ccccc2)o1)C(=O)Nn1cnnc1	none (no result: Lung fibro prol, HUVEC inhibit, H69AR inhibit)
Cc1cc(OCC(=O)OCC(=O)Nc2cc(C(F)(F)F)ccc2N2CCOCC2)ccc1Cl	none (no result: Lung fibro prol, HUVEC inhibit, H69AR inhibit)
Cc1cc(/C=C2/SC(=O)NC2=O)c(C)n1-c1ccc(N2CCOCC2)cc1	none (no result: Lung fibro prol, HUVEC inhibit, H69AR inhibit)
Cc1ccc(C=Nc2ccccc2C(N)=O)cc1	H69AR inhibit 22
COC(=O)c1cc(=O)n(Cc2ccc3c(c2)OCO3)c(=Nc2ccccc2)s1	H69AR inhibit 12
N#CCSc1nc2cc(C(=O)N3CCCC3)ccc2c(=O)n1Cc1ccccc1	none (no result: Lung fibro prol, HUVEC inhibit, H69AR inhibit)
CCOC(=O)N1CCN(S(=O)(=O)c2ccc(F)cc2)CC1	none
Cc1cc(-n2nc(C)cc2C)n2nc(C)c(-c3ccc(Cl)cc3)c2n1	Lung fibro prol 46
CCNS(=O)(=O)c1cc(OC)c(Cl)cc1OC	none (no result: Lung fibro prol, HUVEC inhibit, H69AR inhibit)
CC1(C)Cc2nc3sc4c(SCC(=O)NCc5ccccc5)ncnc4c3cc2CO1	H69AR inhibit 0.7 (no result: PTEN del growth)
NC(=O)c1c(NC(=O)c2ccco2)sc2c1CCC2	none
CN(C(=O)c1ccc(C(=O)N(C)C2CCCCC2)cc1)C1CCCCC1	none (no result: PTEN del growth, HCT116 bCat-KO)
CCCN1C(=O)C(O)(C2CC(=O)CC(C)(C)O2)c2ccccc21 (stereo unspecified)	H69AR inhibit 23
COc1cc(NC(=O)c2cccs2)c(C(=O)OCC(=O)NCc2ccccc2)cc1OC	HUVEC inhibit 19, H69AR inhibit 6.7
COc1ccc(OC)c(/C=N/c2oc(-c3ccco3)c(-c3ccco3)c2C#N)c1	HCT116 bCat-KO 3.5
Nc1nc(Cl)nc2c1ncn2[C@@H]1O[C@H](CO)[C@@H](O)[C@H]1O	H69AR inhibit 18
O=S(=O)(c1ccc2c(c1)OCCO2)N1CCC(c2nc3ccc(Cl)cc3[nH]2)CC1	H69AR inhibit 15
CSCCOC(=O)c1[nH]c2c(c1C)C(=O)CC(c1ccco1)C2 (stereo unspecified)	H69AR inhibit 37
CC(=O)c1oc2ccccc2c1NC(=O)CCCN1C(=O)c2ccccc2C1=O	none
CCOC(=O)c1c(Nc2ccc(Cl)cc2)sc(/C=C2\C=Nc3ccccc32)c1O	Lung fibro prol 46, HUVEC inhibit 12, H69AR inhibit 2.7
O=C(O)C1CCCCC1C(=O)Nc1cccc2ccccc12 (stereo unspecified)	none
CCn1cc(C(=O)O)c(=O)c2cc(F)c(N/N=C/c3ccccc3[N+](=O)[O-])cc21	HCT116 bCat-KO 4.1 (no result: Lung fibro prol, HUVEC inhibit, H69AR inhibit)
CC(=Nc1ccccc1)C1=C(O)COC1=O	none
COC(=O)NNC(=O)c1ccc(C)c(Br)c1	none (no result: Lung fibro prol, HUVEC inhibit, H69AR inhibit)
CCC1CSC(Nc2ccc(C(=O)/C=C/c3ccc(Br)cc3)cc2)=N1 (stereo unspecified)	PTEN del growth 2.8, HCT116 bCat-KO 5.4 (no result: Lung fibro prol, HUVEC inhibit, H69AR inhibit)
O=C(CCCOc1ccc(Cl)cc1Cl)N/N=C/c1ccccc1O	HCT116 bCat-KO 4.6 (no result: Lung fibro prol, HUVEC inhibit, H69AR inhibit)
CCOc1cc2nc(-c3ccc(OC)c(OC)c3)nc(N3CC(C)OC(C)C3)c2cc1OC (stereo unspecified)	none (no result: Lung fibro prol, HUVEC inhibit, H69AR inhibit)
CCCCNC(=O)CSc1nc2ccc(N3CCOCC3)cc2c(=O)n1CCc1ccccc1	HUVEC inhibit 26, H69AR inhibit 8.9
Nc1nc(CN2CCCCCC2)nc(Nc2ccccc2)n1	none
COc1cc(C2C(C#N)=C(N)Oc3c2oc(CO)cc3=O)cc(OC)c1OC (stereo unspecified)	none
Cc1nn(-c2nnc(NC3CCCCC3)nn2)c(C)c1Br	none (no result: Lung fibro prol, HUVEC inhibit, H69AR inhibit)
CCCn1c(O)c(/C=C2\C=NN=C2c2ccccc2)sc1=S	none (no result: Lung fibro prol, HUVEC inhibit, H69AR inhibit)
Cc1ccc(OC(=O)C2c3ccccc3Oc3ccccc32)cc1C	none (no result: Lung fibro prol, HUVEC inhibit, H69AR inhibit)
Cc1cc(C(F)(F)F)n2nc(C)c(-c3ccc(Cl)cc3)c2n1	none (no result: Lung fibro prol, HUVEC inhibit, H69AR inhibit)
CC(=O)NS(=O)(=O)c1ccc(NC(=O)c2ccc3c(c2)C(=O)N(CCC(C)C)C3=O)cc1	none (no result: Lung fibro prol, HUVEC inhibit, H69AR inhibit)
COC(=O)C1=CC(C(=O)c2cccs2)=NN(c2ccc(OC)cc2)C1C(=O)OC (stereo unspecified)	none (no result: Lung fibro prol, HUVEC inhibit, H69AR inhibit)
O=C(NCC1CCCO1)c1ccc(S(=O)(=O)N2CCC(c3nc4ccc(Cl)cc4[nH]3)CC2)cc1 (stereo unspecified)	H69AR inhibit 36
Cc1ccc(-n2nc(C)c3c(C)c(CCC(=O)NC(C)c4ccccc4)c(C)nc32)cc1 (stereo unspecified)	H69AR inhibit 15
CC(/C=N/Nc1nc(C)cc(C)n1)=C\c1ccc(C(C)C)cc1	none (no result: Lung fibro prol, HUVEC inhibit, H69AR inhibit)
O=C(Nc1ccccc1)N1CCN(Cc2ccc3c(c2)OCO3)CC1	none

Screening results as filed in PubChem BioAssay.
